This is an account of results in ChEMBL document CHEMBL5705897, “Characterization of WZ4003 and HTH-01-015 as selective inhibitors of the LKB1-tumour-suppressor-activated NUAK kinases” (Biochem J, 2014).

Activity calls are given as the source filed them. No cut-off for these calls is given here.

Assay [1] addresses cAMP-dependent protein kinase catalytic subunit alpha (Homo sapiens) (UniProt P17612). The experiment in a line: Inhibition of recombinant human N-terminal GST-tagged PKAalpha (2 to 351 residues) expressed in Escherichia coli assessed as remaining activity at 1 uM using Kemptide as substrate incubated for 30 mins in presence of [gamma-33P]ATP by filter binding method relative to control. The method in brief: (§1)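 Screened at the International Centre for Protein Kinase Profiling against a 140-kinase panel, with inhibitor at 0.1 or 1 μM; activity expressed as percentage of DMSO control reactions, mean of triplicate reactions.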

The target in assay [2] is Serine/threonine-protein kinase TBK1 (Homo sapiens) (UniProt Q9UHD2). The experiment in a line: Inhibition of recombinant human N-terminal GST-tagged TBK1 (1 to 729 residues) expressed in baculovirus infected Sf21 cells assessed as remaining activity at 1 uM using KKKKERLLDDRHDSGLDSMKDEE as substrate incubated for 30 mins in presence of [gamma-33P]ATP by filter binding method relative to control. A digest of the protocol:
as §1

Assay [3] deals with T1, NUAK family SNF1-like kinase 1 (Homo sapiens) (UniProt O60285).
T1 sequence (whole entry): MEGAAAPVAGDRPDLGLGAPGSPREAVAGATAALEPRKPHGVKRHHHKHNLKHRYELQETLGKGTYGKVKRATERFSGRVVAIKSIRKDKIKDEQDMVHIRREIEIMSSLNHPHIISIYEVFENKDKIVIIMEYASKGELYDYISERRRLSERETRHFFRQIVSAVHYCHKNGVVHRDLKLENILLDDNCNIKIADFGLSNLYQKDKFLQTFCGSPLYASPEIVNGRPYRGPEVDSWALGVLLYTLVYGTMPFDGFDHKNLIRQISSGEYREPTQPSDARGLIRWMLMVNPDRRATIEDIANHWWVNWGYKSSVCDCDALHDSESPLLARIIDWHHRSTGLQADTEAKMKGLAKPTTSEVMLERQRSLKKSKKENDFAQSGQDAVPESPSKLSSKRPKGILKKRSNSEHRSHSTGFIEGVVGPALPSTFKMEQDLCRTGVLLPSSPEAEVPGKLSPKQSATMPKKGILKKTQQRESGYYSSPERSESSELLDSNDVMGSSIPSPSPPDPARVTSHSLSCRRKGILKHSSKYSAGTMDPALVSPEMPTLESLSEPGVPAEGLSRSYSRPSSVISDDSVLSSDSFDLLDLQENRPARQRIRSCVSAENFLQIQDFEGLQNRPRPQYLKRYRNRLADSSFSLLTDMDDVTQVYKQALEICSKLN
The experiment in a line: Inhibition of NUAK1 (unknown origin) expressed in HEK293 cells assessed as reduction in MYPT1 phosphorylation at Ser445 residue at 30 uM incubated for 16 hrs by immunoblot analysis. Type of assay: cell-based. The method in brief: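 HEK-293 Flp/In T-Rex cells stably expressing HA–NUAK1 or HA–NUAK1[A195T] (doxycycline 0.1 μg/ml, 16–24 h to induce) treated with inhibitor 16 h, then detached in EDTA-PBS dissociation buffer containing the same inhibitor concentration, tapped and spun 70 g 3 min; lysed, endogenous MYPT1 immunoprecipitated from 0.5 mg lysate and immunoblotted for p-Ser445 and total MYPT1; three separate experiments.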
(A western blot detects proteins with antibodies after separation by electrophoresis.)

For assay [4], the system named is MEF. The assay is described as follows: Inhibition of NUAK1 in NUAK1+/+ MEF cells assessed as reduction in MYPT1 phosphorylation at Ser445 residues at 10 uM after 16 hrs by immunoblot analysis. Format: cell-based. The settings on record: Mus musculus. The method in brief: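 U2OS cells or NUAK1+/+ MEFs treated with or without 10 μM inhibitor for 16 h, then 20 min in EDTA-PBS dissociation buffer with 10 μM inhibitor or DMSO; detached by tapping and 70 g 3 min spin, lysed immediately and immunoblotted for MYPT1 p-Ser445; three separate experiments.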

Assay [5] concerns the target T1, NUAK family SNF1-like kinase 1 (Homo sapiens). The experiment in a line: Inhibition of NUAK1 in HEK293 cells assessed as reduction in MYPT1 phosphorylation at Ser445 residue incubated for 16 hrs by immunoblot analysis. Format: cell-based. The settings on record: dose 3-10 µM. A digest of the protocol:
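HEK-293 cells exposed to inhibitor or DMSO for 16 h; medium replaced by EDTA-PBS dissociation buffer with the same inhibitor concentration to induce detachment (gentle tapping, 70 g, 3 min); cells lysed at once; MYPT1 immunoprecipitated from 0.5 mg lysate, blotted for p-Ser445 and total MYPT1; repeated three times.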

The target in assay [6] is Protein kinase C alpha type (Homo sapiens) (UniProt P17252). The assay is described as follows: Inhibition of recombinant human N-terminal His6-tagged PKCalpha (1 to 672 residues) expressed in baculovirus infected Sf21 cells assessed as remaining activity at 1 uM using Histone H1 as substrate incubated for 30 mins in presence of [gamma-33P]ATP by filter binding method relative to control. A digest of the protocol:
as §1

Assay [7] has as its system U2OS. The experiment in a line: Inhibition of cell invasion in human U2OS cells at 10 uM incubated for 16 hrs by matrigel based transwell assay. Type of assay: functional. A digest of the protocol: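 Growth-factor-reduced Matrigel Transwell invasion: U2OS cells serum-deprived 2 h, detached, 2.5×10^5 cells in DMEM/1% BSA added to upper chambers in triplicate, DMEM/10% FBS as chemoattractant below; 16 h at 37 °C, 5% CO2 with or without 10 μM inhibitor in both compartments; cells on lower filter face fixed, stained, imaged ×10 and counted; mean ± S.D.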

Assay [8] relates to U2OS. The assay is described as follows: Antiproliferative activity against human U2OS cells assessed as reduction in cell viability at 10 uM after 5 days by CellTiter 96 non-radioactive cell proliferation assay. Type of assay: functional, cell-based. The settings on record: time 5.0 day. The method in brief:
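Colorimetric CellTiter 96 AQueous proliferation assay in 96-well format; 2000 cells/well seeded for U2OS, 3000 cells/well for MEFs; grown 5 days with or without 10 μM inhibitor; run in triplicate. Inhibitors dissolved in DMSO, final DMSO in medium ≤1%. MEFs cultured in DMEM/10% FBS, glutamine, non-essential amino acids, sodium pyruvate.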

Assay [9] has as its target Serine/threonine-protein kinase BRSK2 (Homo sapiens) (UniProt Q8IWQ3). The assay is described as follows: Inhibition of recombinant human N-terminal His6-tagged BRSK2 (2 to 674 residues) expressed in baculovirus infected Sf21 cells assessed as remaining activity at 1 uM using KKLNRTLSFAEPG as substrate incubated for 30 mins in presence of [gamma-33P]ATP by filter binding method relative to control. A digest of the protocol:
as §1

The target in assay [10] is Dual specificity tyrosine-phosphorylation-regulated kinase 3 (Homo sapiens) (UniProt O43781). The experiment in a line: Inhibition of recombinant human N-terminal GST-tagged DYRK3 (1 to 588 residues) expressed in Escherichia coli assessed as remaining activity at 1 uM using KKISGRLSPIMTEQ as substrate incubated for 30 mins in presence of [gamma-33P]ATP by filter binding method relative to control. The method in brief:
as §1

In assay [11] the target is Mitogen-activated protein kinase kinase kinase 11 (Homo sapiens) (UniProt Q16584). The experiment in a line: Inhibition of recombinant human N-terminal GST-tagged MLK3 (96 to 386 residues) expressed in baculovirus infected Sf21 cells assessed as remaining activity at 1 uM using MBP as substrate incubated for 30 mins in presence of [gamma-33P]ATP by filter binding method relative to control. A digest of the protocol:
as §1

The target of assay [12] is Mitogen-activated protein kinase kinase kinase kinase 2 (Homo sapiens) (UniProt Q12851). The assay is described as follows: Inhibition of recombinant human N-terminal His6-tagged GCK (2 to 812 residues) expressed in baculovirus infected Sf21 cells assessed as remaining activity at 1 uM using MBP as substrate incubated for 30 mins in presence of [gamma-33P]ATP by filter binding method relative to control. The method in brief: as §1
Sequence of Mitogen-activated protein kinase kinase kinase kinase 2 (Homo sapiens) (Q12851 whole entry, the tested form may be a part): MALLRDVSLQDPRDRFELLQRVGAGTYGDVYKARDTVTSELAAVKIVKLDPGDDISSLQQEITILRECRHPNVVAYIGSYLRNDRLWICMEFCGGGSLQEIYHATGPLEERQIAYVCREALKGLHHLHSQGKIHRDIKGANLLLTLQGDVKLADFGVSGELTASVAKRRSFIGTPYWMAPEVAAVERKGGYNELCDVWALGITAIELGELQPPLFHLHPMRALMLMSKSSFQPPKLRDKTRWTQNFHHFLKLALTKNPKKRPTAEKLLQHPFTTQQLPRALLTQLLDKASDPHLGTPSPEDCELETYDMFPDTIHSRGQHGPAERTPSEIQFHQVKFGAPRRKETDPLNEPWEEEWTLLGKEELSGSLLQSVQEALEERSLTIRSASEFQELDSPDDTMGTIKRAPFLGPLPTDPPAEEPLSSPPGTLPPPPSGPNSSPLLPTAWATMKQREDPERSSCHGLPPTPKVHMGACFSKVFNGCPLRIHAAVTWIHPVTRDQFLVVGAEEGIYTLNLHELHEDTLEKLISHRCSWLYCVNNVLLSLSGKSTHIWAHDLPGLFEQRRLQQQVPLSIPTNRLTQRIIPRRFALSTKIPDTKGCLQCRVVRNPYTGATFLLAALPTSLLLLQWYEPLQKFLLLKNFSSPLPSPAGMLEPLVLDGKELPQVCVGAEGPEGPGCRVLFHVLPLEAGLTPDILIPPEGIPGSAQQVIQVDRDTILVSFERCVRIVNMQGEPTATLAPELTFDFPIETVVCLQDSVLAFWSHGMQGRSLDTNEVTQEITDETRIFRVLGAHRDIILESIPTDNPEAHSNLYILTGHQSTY

Sequence of Mitogen-activated protein kinase kinase kinase 11 (Homo sapiens) (Q16584 whole entry, looked up, the tested form may be a part): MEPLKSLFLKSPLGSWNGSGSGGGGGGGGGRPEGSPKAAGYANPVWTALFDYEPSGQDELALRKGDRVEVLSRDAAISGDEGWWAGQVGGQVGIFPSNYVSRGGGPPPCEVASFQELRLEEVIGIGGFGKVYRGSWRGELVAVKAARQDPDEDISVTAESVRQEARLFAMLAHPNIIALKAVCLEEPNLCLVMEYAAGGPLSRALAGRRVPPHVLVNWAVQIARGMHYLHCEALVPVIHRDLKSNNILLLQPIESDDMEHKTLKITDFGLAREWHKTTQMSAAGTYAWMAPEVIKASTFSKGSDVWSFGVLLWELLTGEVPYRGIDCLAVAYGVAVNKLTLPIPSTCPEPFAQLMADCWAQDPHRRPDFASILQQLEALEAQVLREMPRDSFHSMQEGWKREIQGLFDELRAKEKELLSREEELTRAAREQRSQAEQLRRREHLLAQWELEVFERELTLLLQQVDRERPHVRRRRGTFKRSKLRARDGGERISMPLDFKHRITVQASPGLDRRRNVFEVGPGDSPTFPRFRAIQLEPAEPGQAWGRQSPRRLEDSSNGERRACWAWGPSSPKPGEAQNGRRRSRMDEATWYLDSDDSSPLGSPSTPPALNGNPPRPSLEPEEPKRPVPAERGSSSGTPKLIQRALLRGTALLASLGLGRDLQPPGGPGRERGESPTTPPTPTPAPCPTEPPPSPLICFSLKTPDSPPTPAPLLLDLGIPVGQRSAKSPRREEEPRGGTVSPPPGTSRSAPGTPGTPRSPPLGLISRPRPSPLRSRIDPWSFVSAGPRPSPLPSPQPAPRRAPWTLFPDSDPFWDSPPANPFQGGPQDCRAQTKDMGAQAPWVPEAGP
Sequence of Serine/threonine-protein kinase TBK1 (Homo sapiens) (Q9UHD2 whole entry, the tested form may be a part): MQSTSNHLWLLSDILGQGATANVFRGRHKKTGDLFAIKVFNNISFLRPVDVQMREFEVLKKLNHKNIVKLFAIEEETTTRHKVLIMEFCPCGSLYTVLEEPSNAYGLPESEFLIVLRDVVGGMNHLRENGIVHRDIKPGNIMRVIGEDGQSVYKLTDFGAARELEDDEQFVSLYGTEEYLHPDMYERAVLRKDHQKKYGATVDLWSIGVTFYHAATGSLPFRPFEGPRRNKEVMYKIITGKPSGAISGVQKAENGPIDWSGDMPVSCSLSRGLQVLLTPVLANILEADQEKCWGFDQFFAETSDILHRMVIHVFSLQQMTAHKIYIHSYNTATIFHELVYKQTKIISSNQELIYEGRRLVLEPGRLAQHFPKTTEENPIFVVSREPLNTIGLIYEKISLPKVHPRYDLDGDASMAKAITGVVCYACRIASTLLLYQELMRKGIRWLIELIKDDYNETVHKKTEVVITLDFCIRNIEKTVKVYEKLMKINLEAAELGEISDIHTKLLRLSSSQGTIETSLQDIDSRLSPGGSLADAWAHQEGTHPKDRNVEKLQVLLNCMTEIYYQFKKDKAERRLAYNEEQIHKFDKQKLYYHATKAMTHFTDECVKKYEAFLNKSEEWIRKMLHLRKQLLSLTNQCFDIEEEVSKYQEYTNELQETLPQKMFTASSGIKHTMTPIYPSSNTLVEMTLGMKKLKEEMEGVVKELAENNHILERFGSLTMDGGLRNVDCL
Sequence of Dual specificity tyrosine-phosphorylation-regulated kinase 3 (Homo sapiens) (O43781 whole entry, the tested form may be a part): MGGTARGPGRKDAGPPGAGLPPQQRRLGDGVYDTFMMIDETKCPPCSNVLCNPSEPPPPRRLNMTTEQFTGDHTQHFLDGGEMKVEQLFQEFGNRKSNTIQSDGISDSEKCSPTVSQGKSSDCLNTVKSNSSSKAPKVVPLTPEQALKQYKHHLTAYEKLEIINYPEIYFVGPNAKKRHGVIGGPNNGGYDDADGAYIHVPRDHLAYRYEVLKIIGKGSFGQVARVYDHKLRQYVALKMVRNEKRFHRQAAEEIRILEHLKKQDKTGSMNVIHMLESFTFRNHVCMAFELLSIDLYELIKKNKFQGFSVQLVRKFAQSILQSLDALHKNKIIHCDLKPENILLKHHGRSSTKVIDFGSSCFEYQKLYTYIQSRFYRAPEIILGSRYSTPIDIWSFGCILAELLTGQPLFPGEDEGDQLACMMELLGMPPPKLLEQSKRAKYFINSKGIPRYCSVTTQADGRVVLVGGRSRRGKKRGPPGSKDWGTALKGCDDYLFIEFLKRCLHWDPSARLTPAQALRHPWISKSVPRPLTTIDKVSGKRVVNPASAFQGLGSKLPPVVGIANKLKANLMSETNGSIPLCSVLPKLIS
Sequence of Serine/threonine-protein kinase BRSK2 (Homo sapiens) (Q8IWQ3 whole entry, the tested form may be a part): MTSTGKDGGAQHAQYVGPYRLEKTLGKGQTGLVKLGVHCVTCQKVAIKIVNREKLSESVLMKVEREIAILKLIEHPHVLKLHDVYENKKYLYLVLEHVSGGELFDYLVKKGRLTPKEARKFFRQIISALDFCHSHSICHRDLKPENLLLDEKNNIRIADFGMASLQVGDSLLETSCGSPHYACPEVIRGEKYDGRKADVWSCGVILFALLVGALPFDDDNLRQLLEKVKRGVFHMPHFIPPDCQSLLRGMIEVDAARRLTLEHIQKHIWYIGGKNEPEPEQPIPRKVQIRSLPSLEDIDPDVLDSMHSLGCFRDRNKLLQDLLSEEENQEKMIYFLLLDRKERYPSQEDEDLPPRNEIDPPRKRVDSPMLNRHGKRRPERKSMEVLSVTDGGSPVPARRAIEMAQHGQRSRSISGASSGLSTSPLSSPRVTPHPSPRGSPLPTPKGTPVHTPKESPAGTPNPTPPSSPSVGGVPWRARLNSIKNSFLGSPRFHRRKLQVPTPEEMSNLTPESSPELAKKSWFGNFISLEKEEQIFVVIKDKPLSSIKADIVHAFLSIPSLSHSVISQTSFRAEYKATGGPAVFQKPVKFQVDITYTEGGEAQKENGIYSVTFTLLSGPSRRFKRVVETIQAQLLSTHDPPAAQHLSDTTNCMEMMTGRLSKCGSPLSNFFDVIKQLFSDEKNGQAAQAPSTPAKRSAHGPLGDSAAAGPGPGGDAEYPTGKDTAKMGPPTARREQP

Regarding `CCC(=O)Nc1cccc(Oc2nc(Nc3ccc(N4CCN(C)CC4)cc3OC)ncc2Cl)c1`, the Activity was found to be 84% in assay [1]; 84% in [2]; 77% in assay [6]; 75% in [9]; 71% in assay [10]; 73% in assay [11]. Also, the Activity in [12] is 96%. In addition, the inhibition entry in assay [3], in assay [4], in assay [7] and in [8] was “Active” in each case. Further, the inhibition entry in [5] is “Dose-Dependent Effect”.
